Key:
[1] = folding enthalpy; higher = less favourable; fluorescence melt of hairpins on a sequencing array, two-state fit; details: sodium 0.088 M
Summary of the method: (§1)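 Cy3 fluorescence of library hairpins on a sequenced MiSeq flow cell, with annealed Cy3 and quencher oligos, was imaged in 50 mM Na-HEPES pH 8.0, 25 mM NaCl in 2.5 °C steps up to 60 °C. Signals were normalised to pre-quench Cy3 and to control variants. Melting temperature and folding enthalpy came from bootstrapped two-state fits, inverse-variance combined over four replicates. Fitted temperatures were raised by 9.35 °C to match UV melts.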

[2] = melting temperature; fluorescence melt of hairpins on a sequencing array, two-state fit, raised by 9.35 °C to match UV melts; details: sodium 0.088 M
Summary of the method: as §1

Row | Sequence | folding enthalpy [1] | Tm [2]
1 | GTGACGGGAAACCGCCAC (((.(((....))).))) | -42.1 kcal/mol | 52.2 °C
2 | GTGACGGGAAACCGTTGC (..((((....))))..) | -17.6 kcal/mol | 45.4 °C
3 | GTGACTGGAAACGGTTAC ((.((.(....).)).)) | -8.77 kcal/mol | 36.9 °C
4 | GTGAGACCGAAAGGTCAC (((..(((....)))))) | -16.1 kcal/mol | 50.4 °C
5 | GTGAGAGGAAACTCTCAC (((((((....))))))) | -41.8 kcal/mol | 61.7 °C
6 | GTGAGAGGAAACTCTTAC ((.((((....)))).)) | -30.9 kcal/mol | 38.2 °C
7 | GTGAGCCGAAAGGCCAC (((.(((....)))))) | -18.7 kcal/mol | 64.7 °C
8 | GTGAGCCGAAAGGCCCAC (((.(((....))).))) | -23.3 kcal/mol | 55.3 °C
9 | GTGAGCGAAAGCTATCAC ((((((....)))..))) | -18.3 kcal/mol | 37.6 °C
10 | GTGAGCGAAAGCTCTCAC ((((((....)))..))) | -10 kcal/mol | 40.6 °C
11 | GTGAGCGAAAGCTGTCAC ((((((....)))..))) | -14.3 kcal/mol | 40.2 °C
12 | GTGAGCGAAAGCTTACAC ((((((....)))..))) | -14 kcal/mol | 49 °C
13 | GTGAGCGGAAACGCCCAC (((.(((....))).))) | -23.7 kcal/mol | 51.1 °C
14 | GTGAGCGGAAACGCTTGC (..((((....))))..) | -16.2 kcal/mol | 43.8 °C
15 | GTGAGGACGAAAGTCCAC (((..(((....)))))) | -13.9 kcal/mol | 47.9 °C
16 | GTGAGGCGAAAGCCACAC (((.(((....))).))) | -26.5 kcal/mol | 59.6 °C
17 | GTGAGGGCGAAAGCCCAC (((..(((....)))))) | -11.6 kcal/mol | 46.5 °C
18 | GTGAGGGGAAACTCTCGC (.(((.(....).))).) | -24.9 kcal/mol | 37.2 °C
19 | GTGAGTCGAAAGACCAC (((.(((....)))))) | -33.7 kcal/mol | 53 °C
20 | GTGAGTGCGAAAGCACAC (((..(((....)))))) | -12.5 kcal/mol | 48.6 °C
21 | GTGAGTGGAAACACTCAC (((((((....))))))) | -44 kcal/mol | 66.2 °C
22 | GTGATAACGAAAGTTCAC (((..(((....)))))) | -15.1 kcal/mol | 37.5 °C
23 | GTGATAGCGAAAGCTCAC (((..(((....)))))) | -18.9 kcal/mol | 44.9 °C

Row | Sequence | folding enthalpy [1] | Tm [2]
24 | GTGATAGGAAACTGTCAC ((((.((....)).)))) | -36.5 kcal/mol | 45.7 °C
25 | GTGATCCCGAAAGGGCAC (((..(((....)))))) | -14.4 kcal/mol | 39.9 °C
26 | GTGATCCGAAAGGACAC (((.(((....)))))) | -22.5 kcal/mol | 50.7 °C
27 | GTGATCGAAAGATAACAC ((((((....)))..))) | -23.6 kcal/mol | 34.5 °C
28 | GTGATCGAAAGATCACAC ((((((....)))..))) | -14.1 kcal/mol | 67.3 °C
29 | GTGATCGAAAGATCGCAC ((((((....)))..))) | -18.1 kcal/mol | 51.8 °C
30 | GTGATCGAAAGATGCAC ((((((....))).))) | -19.6 kcal/mol | 38.7 °C
31 | GTGATGCCGAAAGGCCAC (((..(((....)))))) | -13.5 kcal/mol | 41.6 °C
32 | GTGATGCGAAAGCACAC (((.(((....)))))) | -25.8 kcal/mol | 53.5 °C
33 | GTGATGGGAAACCATTGC (..((((....))))..) | -23.6 kcal/mol | 33.7 °C
34 | GTGATTGGAAACAACCAC (((.(((....))).))) | -31.3 kcal/mol | 37.5 °C
35 | GTGATTGGAAACAATCAC (((((((....))))))) | -46.9 kcal/mol | 58.3 °C
36 | GTGATTGGAAACAATCGC (.(((((....))))).) | -40.7 kcal/mol | 49.1 °C
37 | GTGATTGGAAACAATTGC (..((((....))))..) | -20.4 kcal/mol | 31.3 °C
38 | GTGATTGGAAACGATCAC (((((.(....).))))) | -44.9 kcal/mol | 47.9 °C
39 | GTGATTTCGAAAGAACAC (((..(((....)))))) | -22.9 kcal/mol | 31.3 °C
40 | GTGCACGAAAGTGATCAC ((((((....)))..))) | -12.7 kcal/mol | 37.4 °C
41 | GTGCACGAAAGTGTACAC ((((((....)))..))) | -17.1 kcal/mol | 51.8 °C
42 | GTGCACGGAAACACGCAC ((((..(....)..)))) | -29.2 kcal/mol | 41.1 °C
43 | GTGCACGGAAACGCGCAC ((((.((....)).)))) | -49 kcal/mol | 57.7 °C
44 | GTGCACGGAAACGTACAC (((.(((....))).))) | -31.8 kcal/mol | 48.5 °C
45 | GTGCAGACGAAAGTCCAC (((..(((....)))))) | -16.9 kcal/mol | 37.9 °C
46 | GTGCAGCGAAAGCTCCAC (((.(((....))).))) | -21.8 kcal/mol | 44.7 °C

Row | Sequence | folding enthalpy [1] | Tm [2]
47 | GTGCAGGGAAACCTACAC (((.(((....))).))) | -31.9 kcal/mol | 41.5 °C
48 | GTGCATACGAAAGTACAC (((..(((....)))))) | -8.91 kcal/mol | 29.3 °C
49 | GTGCATCGAAAGATCCAC (((.(((....))).))) | -28.2 kcal/mol | 38.1 °C
50 | GTGCATGGAAACACGCAC ((((.((....)).)))) | -34.6 kcal/mol | 47.7 °C
51 | GTGCATGGAAACATGCAC (((((((....))))))) | -33.8 kcal/mol | 68.6 °C
52 | GTGCATGGAAACATGTGC (..((((....))))..) | -25 kcal/mol | 43 °C
53 | GTGCCACGAAAGTGACAC (((.(((....))).))) | -40.9 kcal/mol | 56.5 °C
54 | GTGCCAGCGAAAGCTCAC (((..(((....)))))) | -6.66 kcal/mol | 52.6 °C
55 | GTGCCAGGAAACCAGCAC ((((..(....)..)))) | -28.8 kcal/mol | 41.5 °C
56 | GTGCCAGGAAACTGGTGC (..((((....))))..) | -26.2 kcal/mol | 48 °C
57 | GTGCCCCGAAAGGGCCAC (((.(((....))).))) | -13.4 kcal/mol | 51.3 °C
58 | GTGCCCGAAAGGGACAC ((((((....))).))) | -25.5 kcal/mol | 58.7 °C
59 | GTGCCCGAAAGGGCCAC ((((((....))).))) | -7.47 kcal/mol | 57.2 °C
60 | GTGCCCGAAAGGGTACAC ((((((....)))..))) | -13.9 kcal/mol | 61.6 °C
61 | GTGCCGCGAAAGCGCCAC (((.(((....))).))) | -18.2 kcal/mol | 53.8 °C
62 | GTGCCGGGAAACCAGCAC ((((.((....)).)))) | -33.9 kcal/mol | 50.1 °C
63 | GTGCCGGGAAACCGACAC (((.(((....))).))) | -33.5 kcal/mol | 52.9 °C
64 | GTGCCGGGAAACTGGCAC (((((.(....).))))) | -37 kcal/mol | 66 °C
65 | GTGCCTACGAAAGTACAC (((..(((....)))))) | -4.56 kcal/mol | 37.8 °C
66 | GTGCCTCCGAAAGGACAC (((..(((....)))))) | -8.63 kcal/mol | 52.4 °C
67 | GTGCCTCGAAAGAGTCAC (((.(((....))).))) | -29.5 kcal/mol | 50.4 °C
68 | GTGCCTGGAAACGGGCAC (((((.(....).))))) | -36.8 kcal/mol | 65.5 °C

Reference: the array DNA melting data of Ke et al. (doi:10.1101/2024.01.08.574731)
